Paper PMC2943143 (Biochemical pharmacology, 2010)
pIC50: −log10 of the molar value. “Also recorded” adds a separate entry of the source.

Tests used:
cauliflower pol α = experiment: Pol assay, cauliflower pol α; format: biochemical; details: supplemental Fig. S1A
Method in brief: (§1)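 Test compound was dissolved in DMSO and sonicated 30 s. It was preincubated with enzyme (0.05 unit final) in 50 mM Tris-HCl pH 7.5, 1 mM DTT, 50% glycerol and 0.1 mM EDTA at 0 °C for 10 min. This was added to each enzyme's standard reaction mix with poly(dA)/oligo(dT)18 (A/T = 2/1) template-primer and dTTP substrate, then incubated at 37 °C for 60 min. Activity is given as % of inhibitor-free control.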

del-2 pol λ (245–575) = del-2 pol λ (245–575) (Homo sapiens, UniProt Q9UGP5); experiment: Pol assay, del-2 pol λ mutant; format: biochemical
Sequence of del-2 pol λ (245–575) (Q9UGP5 245-575): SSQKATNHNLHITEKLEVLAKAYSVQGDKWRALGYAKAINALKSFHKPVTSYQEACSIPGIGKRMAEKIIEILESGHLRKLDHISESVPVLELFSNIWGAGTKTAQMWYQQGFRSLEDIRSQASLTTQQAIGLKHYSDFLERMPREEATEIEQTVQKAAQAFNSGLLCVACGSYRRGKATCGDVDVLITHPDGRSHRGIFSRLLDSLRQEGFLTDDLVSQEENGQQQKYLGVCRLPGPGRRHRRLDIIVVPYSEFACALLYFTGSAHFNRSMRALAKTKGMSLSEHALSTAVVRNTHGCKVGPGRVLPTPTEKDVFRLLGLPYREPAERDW
Method in brief: as §1

human topoisomerase II = human topoisomerase II (Homo sapiens, UniProt P11388); experiment: DNA topoisomerase II assay; format: biochemical; details: highest tested concentration 1 μM, supplemental Fig. S1B
Sequence of human topoisomerase II (P11388 whole entry): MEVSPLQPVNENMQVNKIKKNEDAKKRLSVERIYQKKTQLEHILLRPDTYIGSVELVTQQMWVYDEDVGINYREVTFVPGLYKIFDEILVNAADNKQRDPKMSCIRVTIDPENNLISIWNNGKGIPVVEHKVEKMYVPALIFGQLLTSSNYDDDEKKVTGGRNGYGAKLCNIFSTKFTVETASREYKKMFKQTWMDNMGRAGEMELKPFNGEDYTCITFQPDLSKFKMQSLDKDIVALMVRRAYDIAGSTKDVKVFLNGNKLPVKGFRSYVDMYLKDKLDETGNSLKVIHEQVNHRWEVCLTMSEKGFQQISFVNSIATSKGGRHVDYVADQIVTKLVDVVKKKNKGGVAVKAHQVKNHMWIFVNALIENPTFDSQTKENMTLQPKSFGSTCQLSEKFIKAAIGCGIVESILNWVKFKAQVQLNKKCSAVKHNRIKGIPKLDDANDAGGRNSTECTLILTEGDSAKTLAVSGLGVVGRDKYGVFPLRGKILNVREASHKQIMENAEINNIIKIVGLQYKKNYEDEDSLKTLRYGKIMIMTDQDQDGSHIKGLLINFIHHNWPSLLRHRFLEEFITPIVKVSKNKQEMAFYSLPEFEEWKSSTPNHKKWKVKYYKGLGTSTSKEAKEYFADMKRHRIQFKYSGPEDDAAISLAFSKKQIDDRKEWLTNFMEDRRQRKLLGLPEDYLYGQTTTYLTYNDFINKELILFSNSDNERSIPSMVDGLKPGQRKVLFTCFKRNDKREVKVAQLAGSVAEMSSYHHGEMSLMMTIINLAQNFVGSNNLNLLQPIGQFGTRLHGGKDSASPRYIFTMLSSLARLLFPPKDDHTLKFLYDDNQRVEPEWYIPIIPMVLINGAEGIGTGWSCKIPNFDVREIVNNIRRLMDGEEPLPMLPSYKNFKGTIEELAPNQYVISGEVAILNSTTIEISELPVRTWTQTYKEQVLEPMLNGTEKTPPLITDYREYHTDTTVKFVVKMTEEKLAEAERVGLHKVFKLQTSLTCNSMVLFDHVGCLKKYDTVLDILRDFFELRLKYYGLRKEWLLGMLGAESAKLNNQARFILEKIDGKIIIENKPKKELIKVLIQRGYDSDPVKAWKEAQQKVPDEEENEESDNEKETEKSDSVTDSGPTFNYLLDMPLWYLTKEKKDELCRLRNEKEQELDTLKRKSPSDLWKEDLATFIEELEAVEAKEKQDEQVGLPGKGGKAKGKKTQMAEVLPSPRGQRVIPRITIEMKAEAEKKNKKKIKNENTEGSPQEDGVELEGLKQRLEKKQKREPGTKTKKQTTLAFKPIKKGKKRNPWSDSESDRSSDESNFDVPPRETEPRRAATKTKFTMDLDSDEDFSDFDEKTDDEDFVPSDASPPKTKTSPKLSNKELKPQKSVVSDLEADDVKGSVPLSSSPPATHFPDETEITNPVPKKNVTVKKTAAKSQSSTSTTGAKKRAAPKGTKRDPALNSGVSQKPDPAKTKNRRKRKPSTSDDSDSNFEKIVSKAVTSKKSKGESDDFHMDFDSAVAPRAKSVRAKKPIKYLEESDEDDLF
Method in brief: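 Topoisomerases I and II were purified from human placenta, and DNase I came from bovine pancreas. Each activity was measured in a standard assay following the supplier's specifications.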

[1] = target: HIV reverse transcriptase; details: read-out: IC50, HIV reverse transcriptase; cited from earlier work
Neutral endopeptidase = details: read-out: IC50, Neutral endopeptidase; cited from earlier work
[2] = target: HIV-1 reverse transcriptase (Human immunodeficiency virus type 1 group M subtype B, UniProt P04585); experiment: HIV-1 reverse transcriptase assay; format: biochemical, Human immunodeficiency virus type-1 (HIV-1); details: highest tested concentration 1 μM, supplemental Fig. S1B
Method in brief: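 Recombinant HIV-1 reverse transcriptase used poly(rA)/oligo(dT)18 (A/T = 2/1) template-primer and dTTP substrate. Enzyme (0.05 unit) was preincubated with test compound in sonicated DMSO at 0 °C for 10 min in Tris-HCl pH 7.5/DTT/glycerol/EDTA buffer. Reaction ran at 37 °C for 60 min. Activity is given as % of control.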

calf thymus TdT = calf thymus TdT (Bos taurus, UniProt P06526); experiment: Pol assay, calf TdT; format: biochemical; details: 100 and 1,000 nM PGG, Fig. 1C
Sequence of calf thymus TdT (P06526 whole entry): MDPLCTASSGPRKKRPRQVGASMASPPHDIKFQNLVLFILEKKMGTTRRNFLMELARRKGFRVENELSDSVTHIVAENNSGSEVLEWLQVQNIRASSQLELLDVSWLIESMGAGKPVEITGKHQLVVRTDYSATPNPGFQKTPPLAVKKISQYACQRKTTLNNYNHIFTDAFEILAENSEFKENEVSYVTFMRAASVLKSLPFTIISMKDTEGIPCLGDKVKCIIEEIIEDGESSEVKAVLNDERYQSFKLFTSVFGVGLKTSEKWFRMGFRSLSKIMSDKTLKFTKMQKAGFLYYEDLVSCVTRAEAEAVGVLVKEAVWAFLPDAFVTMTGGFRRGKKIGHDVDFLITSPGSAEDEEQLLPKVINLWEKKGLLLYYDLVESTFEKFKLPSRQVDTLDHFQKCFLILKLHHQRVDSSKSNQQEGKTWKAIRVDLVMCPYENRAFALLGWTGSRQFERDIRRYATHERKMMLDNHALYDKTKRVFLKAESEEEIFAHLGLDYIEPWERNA
Method in brief: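 TdT was assayed with oligo(dT)18 (3′-OH) primer and dTTP substrate. Test compound in sonicated DMSO was preincubated with 0.05 unit enzyme in 50 mM Tris-HCl pH 7.5, 1 mM DTT, 50% glycerol and 0.1 mM EDTA at 0 °C for 10 min. Reaction ran at 37 °C for 60 min. Remaining activity is expressed relative to no-inhibitor control.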

T7 RNA polymerase = T7 RNA polymerase (Escherichia phage T7, UniProt P00573); experiment: T7 RNA polymerase assay; format: biochemical; details: highest tested concentration 1 μM, supplemental Fig. S1B
Sequence of T7 RNA polymerase (P00573 whole entry): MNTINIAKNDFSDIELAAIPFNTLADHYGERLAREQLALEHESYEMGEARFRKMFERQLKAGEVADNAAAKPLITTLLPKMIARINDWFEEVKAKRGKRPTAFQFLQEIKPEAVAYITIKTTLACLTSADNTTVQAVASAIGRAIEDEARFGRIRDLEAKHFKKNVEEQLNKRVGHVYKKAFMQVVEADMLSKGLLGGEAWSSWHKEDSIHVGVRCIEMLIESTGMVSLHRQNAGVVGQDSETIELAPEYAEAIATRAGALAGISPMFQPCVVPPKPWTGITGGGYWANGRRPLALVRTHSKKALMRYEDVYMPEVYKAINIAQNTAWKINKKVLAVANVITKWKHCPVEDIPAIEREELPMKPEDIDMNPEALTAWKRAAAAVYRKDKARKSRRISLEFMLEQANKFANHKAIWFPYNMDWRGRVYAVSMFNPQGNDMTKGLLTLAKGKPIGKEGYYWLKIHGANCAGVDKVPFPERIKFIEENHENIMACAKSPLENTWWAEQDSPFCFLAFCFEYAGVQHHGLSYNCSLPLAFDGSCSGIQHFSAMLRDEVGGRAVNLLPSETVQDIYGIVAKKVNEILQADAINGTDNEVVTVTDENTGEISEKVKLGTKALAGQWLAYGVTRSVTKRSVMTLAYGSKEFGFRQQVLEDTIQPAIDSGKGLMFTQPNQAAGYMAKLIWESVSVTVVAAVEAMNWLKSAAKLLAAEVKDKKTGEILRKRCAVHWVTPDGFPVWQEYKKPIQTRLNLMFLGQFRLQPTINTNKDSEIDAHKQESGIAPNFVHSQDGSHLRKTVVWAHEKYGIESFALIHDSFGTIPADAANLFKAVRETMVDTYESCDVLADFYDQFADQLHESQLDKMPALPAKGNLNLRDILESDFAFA

human telomerase = human telomerase (Homo sapiens, UniProt O14746); experiment: Telomerase assay; format: biochemical; details: highest tested concentration 1 μM, supplemental Fig. S1B
Sequence of human telomerase (O14746 whole entry): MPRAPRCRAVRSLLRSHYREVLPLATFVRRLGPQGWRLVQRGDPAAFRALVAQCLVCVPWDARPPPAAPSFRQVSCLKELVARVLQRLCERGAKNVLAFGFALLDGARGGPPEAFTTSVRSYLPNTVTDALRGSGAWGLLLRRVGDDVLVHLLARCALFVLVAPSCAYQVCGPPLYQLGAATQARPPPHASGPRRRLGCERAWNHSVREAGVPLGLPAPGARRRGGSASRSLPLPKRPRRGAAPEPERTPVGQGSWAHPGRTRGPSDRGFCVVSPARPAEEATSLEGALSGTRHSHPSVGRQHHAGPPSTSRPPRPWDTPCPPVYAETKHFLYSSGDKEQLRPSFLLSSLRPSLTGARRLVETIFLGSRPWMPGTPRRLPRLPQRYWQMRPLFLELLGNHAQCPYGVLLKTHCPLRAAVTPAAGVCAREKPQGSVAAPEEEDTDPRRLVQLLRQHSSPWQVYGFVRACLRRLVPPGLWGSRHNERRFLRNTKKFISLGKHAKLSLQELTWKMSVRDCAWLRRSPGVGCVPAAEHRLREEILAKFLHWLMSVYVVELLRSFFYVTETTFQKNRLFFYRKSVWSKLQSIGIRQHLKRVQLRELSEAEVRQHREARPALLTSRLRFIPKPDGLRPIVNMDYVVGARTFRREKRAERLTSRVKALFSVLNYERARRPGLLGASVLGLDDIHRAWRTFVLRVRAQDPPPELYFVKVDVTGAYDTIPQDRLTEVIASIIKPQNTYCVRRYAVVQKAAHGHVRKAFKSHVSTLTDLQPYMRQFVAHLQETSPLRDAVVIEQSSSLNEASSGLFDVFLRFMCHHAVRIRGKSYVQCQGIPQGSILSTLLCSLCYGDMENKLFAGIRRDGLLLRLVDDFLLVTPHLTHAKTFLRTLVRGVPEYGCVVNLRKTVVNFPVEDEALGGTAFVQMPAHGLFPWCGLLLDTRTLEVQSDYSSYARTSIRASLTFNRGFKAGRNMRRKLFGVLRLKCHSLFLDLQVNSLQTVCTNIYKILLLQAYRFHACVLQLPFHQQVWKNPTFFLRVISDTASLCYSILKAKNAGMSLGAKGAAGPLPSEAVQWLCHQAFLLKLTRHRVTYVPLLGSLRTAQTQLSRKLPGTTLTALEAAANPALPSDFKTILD

Compound: O=C(OC[C@H]1O[C@@H](OC(=O)c2cc(O)c(O)c(O)c2)[C@H](OC(=O)c2cc(O)c(O)c(O)c2)[C@@H](OC(=O)c2cc(O)c(O)c(O)c2)[C@@H]1OC(=O)c1cc(O)c(O)c(O)c1)c1cc(O)c(O)c(O)c1 [PGG, 1,2,3,4,6-penta-O-galloyl-β-D-glucose]
- effect on cauliflower pol α activity (cauliflower pol α): not influenced
- pIC50 (del-2 pol λ (245–575)): 6.93
- effect on human topoisomerase II activity (human topoisomerase II): did not suppress
- pIC50 [1]: < 4.00
- pIC50 (Neutral endopeptidase): 4.90
- effect on HIV-1 reverse transcriptase activity [2]: did not suppress
- effect on TdT activity (calf thymus TdT): not affected; also recorded: not sensitive
- effect on T7 RNA polymerase activity (T7 RNA polymerase): did not suppress
- effect on human telomerase activity (human telomerase): did not suppress
